The source made the active and inactive calls. The rule behind the calls is not given here.
Assays:
[1] = Induction of apoptosis in human T24 cells assessed as AIF upregulation after 24 hrs by qRT-PCR analysis; format: functional, cell-based; details: T-24
Outline: (§1)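 T24 cells treated at […] for 24 h before RNA extraction. SYBR Green qRT-PCR with 500 nM primers: 2 min at 50 C, 10 min at 95 C, then 40 cycles of 15 s at 95 C and 1 min at 60 C. Expression by the ΔCt method against actin, normalized to untreated cells; run in triplicate.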

[2] = Induction of apoptosis in human T24 cells assessed as cytC upregulation after 24 hrs by qRT-PCR analysis; format: functional, cell-based; details: T-24; outline: as §1
T-24 [3] = experiment: Induction of apoptosis in human T24 cells assessed as viable cells at 10 uM after 24 hrs by annexin-V-FITC/propidium iodide staining-based flow cytometry (reference value: 93.5%); format: functional; details: T-24, 24 h, read-out: Activity
[4] = Cytotoxicity against human SKOV3 cells after 2 days by MTT assay; format: functional, cell-based; details: SK-OV-3, 48 h
Outline: (§2)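 Cells grown in medium with 10% heat-inactivated FBS at 37 C under 5% CO2. Compounds dissolved in medium with 1% DMSO; controls received 1% DMSO. After 2 days, MTT (10 mg/mL) added for 4 h, formazan dissolved in DMSO and absorbance read at 570/630 nm. Survival taken relative to negative control; IC50 by Bliss method (n = 5), at least three independent experiments.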

T-24 [5] = experiment: Induction of apoptosis in human T24 cells assessed as late apoptotic cells at 20 uM after 24 hrs by annexin-V-FITC/propidium iodide staining-based flow cytometry (reference value: 2.08%); format: functional
[6] = Cell cycle arrest in human T24 cells assessed as alteration in cyclin A level at 5 to 20 uM after 24 hrs by Western blotting analysis; format: functional, cell-based; details: T-24
[7] = Induction of apoptosis in human T24 cells assessed as caspase-8 upregulation at IC50 after 24 hrs by qRT-PCR analysis relative to control; format: functional, cell-based; details: T-24
[8] = Induction of apoptosis in human T24 cells assessed as Bcl2 upregulation after 24 hrs by qRT-PCR analysis; format: functional, cell-based; details: T-24; outline: as §1
T-24 [9] = experiment: Induction of apoptosis in human T24 cells assessed as early apoptotic cells at 5 uM after 24 hrs by annexin-V-FITC/propidium iodide staining-based flow cytometry (reference value: 2.74%); format: functional
NCI-H460 = experiment: Cytotoxicity against human NCI-H460 cells after 2 days by MTT assay; format: functional, cell-based; details: NCI-H460, 48 h; outline: as §2
[10] = Induction of apoptosis in human T24 cells assessed as caspase-3 upregulation at IC50 after 24 hrs by qRT-PCR analysis relative to control; format: functional, cell-based; details: T-24
[11] = Cell cycle arrest in human T24 cells assessed as increase in p21 level after 24 hrs by Western blotting analysis; format: functional, cell-based; details: T-24
Outline: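 T24 cells treated at […] for 24 h and lysed in ice-cold RIPA buffer with protease inhibitors and NaF. Protein measured by Bradford; 30 micrograms per lane run on 12% SDS-PAGE and transferred to PVDF. Blocked 2 h at room temperature, primary antibody overnight at 4 C, HRP secondary (1:2000) 1 h, chemiluminescence detection.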

For COc1ccc2c(c1)/C(=N\O)C(c1c[nH]c3ccc(OC)cc13)=N2, the Activity [1] was “Dose-dependent effect”, the Activity [2] was “Dose-dependent effect” and the viability at 10 µM (T-24 [3]) was 79.9%. The IC50 [4] was 12.5 µM, the Activity (T-24 [5]) was 7.13% and the Activity [6] was “inactive”. The fold change (FC) [7] was 8.03, the Activity [8] was “Dose-dependent effect” and the Activity (T-24 [9]) was 6.89%. For the same compound, the IC50 (NCI-H460) was 9.83 µM, the fold change (FC) [10] was 24.8 and the Activity [11] was “Dose-dependent effect”.
